# Measurements of several laboratories.
# Compare with care: the assays were run in different laboratories.
# Observed: cell growth or viability
SMILES,cell line,method,concentration,time,notes,measurement,result
O=C(/C=C/c1ccc(F)cc1)Nc1cc(-c2ccnc(N3CCC(O)CC3)c2)ccn1,A549,MTT,5 µM,,,inhibition,62.2%
CC(=NNC(=O)COc1ccc2c(C)c(Cc3ccccc3)c(=O)oc2c1C)c1ccc(Br)cc1,PC-3,MTT,31.25 µg/mL,,,viability,14%
Cc1nc(NC(=O)N2CCC[C@H]2C(N)=O)sc1-c1ccnc(C(C)(C)C(F)(F)F)c1,A549,MTT,,,,IC50,11.1 µM
CCc1c(C)c2ccc(OCC=Cc3ccccc3)c(C)c2oc1=O,PC-3,MTT,250 µg/mL,,,viability,18.1%
COc1cc2ncnc(Nc3ccc4c(c3)/C(=C/c3ccccc3)C(=O)N4C)c2cc1OC,A549,MTT,,,,IC50,14.4 µM
Cc1c(Cc2ccccc2)c(=O)oc2c(C)c(OCC(=O)NN=Cc3ccco3)ccc12,PC-3,MTT,500 µg/mL,,,viability,8.21%
O=C(O)c1ccc2c(c1)nc(Nc1cccc(Cl)c1)c1ccncc12,NCI-H522,resazurin,,48 h,,IC50,9.3 µM
O=C(C=Cc1cccc(F)c1)Nc1cc(-c2ccnc(N3CCC(O)CC3)c2)ccn1,A549,MTT,5 µM,,,inhibition,65%
CCC[C@H]1NC(=O)[C@H](Cc2cc(Cl)ccc2-c2cnn(C)c2)N(C)C(=O)[C@H](CC(C)C)NC(=O)[C@@H](N(C)C(=O)[C@H](CCCCN2CCOCC2)NC(=O)[C@@H](c2cccnc2)C2CCCCC2)CCCCNC1=O,NCI-H1048,MTT,,5 days,,GI50,3 µM
Cc1cccc(/C=C/C(=O)Nc2cccc(-c3ccnc(N4CCOCC4)c3)c2)c1,A549,MTT,5 µM,,,inhibition,29.4%
CCOc1ccc2c(C)c(CC)c(=O)oc2c1C,PC-3,MTT,125 µg/mL,,,viability,51%
O=C(C=Cc1ccccc1)Nc1cc(-c2ccnc(N3CCC(O)CC3)c2)ccn1,A549,MTT,5 µM,,,inhibition,73.1%
COc1ccc(-c2cc(-c3ccc(C)cc3)nc3[nH]c(=O)[nH]c(=O)c23)cc1OC,PC-3,MTT,,48 h,,IC50,39.1 µM
Cc1c(Cc2ccccc2)c(=O)oc2c(C)c(OCC(=O)NN=Cc3ccc(Cl)cc3)ccc12,PC-3,MTT,31.25 µg/mL,,,viability,61.2%
COc1ccc(-c2cc(-c3ccc(Br)cc3)c3c(=O)[nH]c(=O)[nH]c3n2)cc1,PC-3,MTT,,48 h,,IC50,15.9 µM
Cc1cccc(/C=C/C(=O)Nc2cc(-c3ccnc(N4CCOCC4)c3)ccn2)c1,A549,MTT,5 µM,,,inhibition,74.9%
C=CC(=O)NC1CCN(c2ncc3ncnc(Nc4ccc(Oc5ccc6c(c5)ncn6C)c(C)c4)c3n2)CC1,A549,,,,,EC50,6.34 µM
COc1cc2ncnc(N(C)c3ccc4c(c3)/C(=C/c3ccccc3)C(=O)N4C)c2cc1OC (mixture of isomers),A549,MTT,,,,IC50,3.24 µM
Cc1cccc(/C=C/C(=O)Nc2cccc(-c3ccnc(N4CCC(O)CC4)c3)c2)c1,A549,MTT,5 µM,,,inhibition,54.8%
Cc1ccc(-c2cc(-c3ccc(Cl)c(F)c3)c3c(=O)[nH]c(=O)[nH]c3n2)cc1,PC-3,MTT,,48 h,,IC50,21.2 µM
COc1cccc2c1C(=O)c1c(O)c3c(c(O)c1C2=O)C[C@@](O)(C(=O)CO)C[C@@H]3O[C@H]1C[C@H](N)[C@H](O)[C@H](C)O1,A549,MTT,100 µg/mL,48 h,serum-free,viability,12.4%
CCc1c(C)c2ccc(OCC(=O)NNC(=S)Nc3ccccc3)c(C)c2oc1=O,PC-3,MTT,125 µg/mL,,,viability,4.76%
Cc1cc(NC(=O)C=Cc2ccccc2)cc(-c2ccnc(N3CCOCC3)c2)c1,A549,MTT,5 µM,,,inhibition,17.7%
C=CCOc1ccc2c(C)c(CC)c(=O)oc2c1C,PC-3,MTT,31.25 µg/mL,,,viability,99.7%
O=C(C=Cc1ccccc1)Nc1cccc(-c2ccnc(N3CCC(CO)CC3)c2)c1,A549,MTT,5 µM,,,inhibition,59.1%
Cc1c(Cc2ccccc2)c(=O)oc2c(C)c(OCC(=O)NN=Cc3ccccc3)ccc12,PC-3,MTT,31.25 µg/mL,,,viability,42.1%
Cc1nc(Nc2ccc3c(c2)/C(=C/c2ccccc2)C(=O)N3C)c2ccccc2n1,A549,MTT,,,,IC50,27.8 µM
